From PubChem BioAssay
Some of the results follow. A number with no mark means an inactive call. Calls of active or inactive are those of the source.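 How the source made its calls, unless noted: active means mean percent activation of the reporter above a cutoff set as the average over tested compounds plus their standard deviation; inactive means the rest.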

How the values were obtained:
[1] = molecular target: Oxysterols receptor LXR-beta (Homo sapiens) (UniProt P55055); assay: LXR agonists, Gal4 luciferase reporter, confirmation, counter-screen for hcDAF-12 agonist project, cell-based, luminescence, HEK293, H. contortus campaign (AID 743027); conditions: HEK293 Gal4-LXR tk-luc reporter, 24 h, at 6.8 µM, active compounds read high, normalized: DMSO 0%, positive control 100%
Outline: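 material = Gal4-LXR and tk-luc reporter transfected HEK293 cells | benchmarks = DMSO low control, positive-control high control | compound dosing = one nominal 6.8 µM dose, 0.68% DMSO | repeats = three replicates per compound | times = 24 h compound exposure at 37 °C, 5% CO2 | detection = One-Glo luciferase luminescence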

[2] = system: Nuclear hormone receptor DAF-12 (Haemonchus contortus); assay: H. contortus DAF-12 receptor agonists, confirmation, cell-based, luminescence, HEK293, lit1-tk-luc, triplicate (AID 743032;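 active means mean activation across triplicate tests above the threshold derived from the earlier primary screen, cut at about 5.5% in these data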;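 further: 0% = DMSO only wells and 100% = 3 µM Δ7-dafachronic acid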); conditions: HEK293 hcDAF-12 lit1-tk-luc reporter, at 6.8 µM, active compounds read high, % of Δ7-dafachronic acid response

Chain of Oxysterols receptor LXR-beta (Homo sapiens) (P55055 whole entry, looked up, the tested form may be a part): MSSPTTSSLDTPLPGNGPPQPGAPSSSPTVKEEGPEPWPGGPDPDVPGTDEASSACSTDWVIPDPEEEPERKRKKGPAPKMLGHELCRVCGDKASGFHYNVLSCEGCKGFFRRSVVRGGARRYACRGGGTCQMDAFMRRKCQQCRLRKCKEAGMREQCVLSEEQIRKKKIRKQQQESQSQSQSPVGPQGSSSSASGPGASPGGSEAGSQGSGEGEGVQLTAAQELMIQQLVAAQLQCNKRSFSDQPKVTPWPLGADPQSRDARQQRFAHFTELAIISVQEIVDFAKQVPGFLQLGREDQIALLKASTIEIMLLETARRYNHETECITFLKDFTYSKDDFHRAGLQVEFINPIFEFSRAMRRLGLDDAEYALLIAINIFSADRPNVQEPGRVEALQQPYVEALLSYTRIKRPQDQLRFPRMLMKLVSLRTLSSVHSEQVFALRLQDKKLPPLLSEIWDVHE

Row | Compound | activation [1] | activation [2]
1 | O=C(NC(Cc1c[nH]c2ccccc12)C(=O)O)/C(=C/c1ccco1)NC(=O)c1ccccc1 (stereo unspecified) | 0.05% | 3.64%
2 | CCn1cc(CN2CCN(CC(C)(C)C)C(CCO)C2)c2ccccc21 (stereo unspecified) | -0.12% | 3.73%
3 | O=C(N/N=C\C1CC=CCC1)c1ccc(Br)o1 (stereo unspecified) | -0.16% | 0.29%
4 | COc1ccc(C2CC(c3cccs3)=Nc3ccccc3S2)cc1OC (stereo unspecified) | -0.03% | 2.78%
5 | CCS(=O)(=O)N1Cc2ccccc2CC1C(=O)Nc1nc2ccc(F)cc2s1 (stereo unspecified) | 0.39% | 6.53% (active)
6 | O=C(NC1CCCCC1)C(c1cc2ccccc2o1)n1c(=O)c(-c2ccco2)nc2ccccc21 (stereo unspecified) | 0.03% | 5.1%
7 | Cc1ccc(C(=O)O/N=C(\N)c2ccccn2)cc1Cl | 1.52% | 4.81%
8 | C(=N\Nc1ccc2ccccc2n1)/c1ccc2c(c1)OCO2 | 1.28% | 4.85%
9 | COc1cc2ccccc2cc1C(=O)Nc1ccccc1C | 0.82% | 9.11% (active)
10 | CN1CCc2ccccc2C1Cc1ccccc1NC(=O)c1sc2ccccc2c1Cl (stereo unspecified) | -0.05% | 1.76%
11 | O=C(CN1CCCCC1)NC(=O)Nc1ccccc1F | 0.17% | 1.2%
12 | NS(=O)(=O)c1ccc2nc(NC(=O)CS(=O)(=O)c3ccc(F)cc3)sc2c1 | -0.28% | 3.34%
13 | CC(C)(C)NC(=O)C(c1ccncc1)N(C(=O)CNC(=O)c1ccco1)c1ccc2c(c1)OCO2 (stereo unspecified) | -0.43% | -0.59%
14 | N[C@@H](Cc1ccccc1)C(=O)N1CCC(C(=O)NCC(=O)Nc2ccc(F)cc2)CC1 | -0.2% | 0.19%
15 | Cc1cnc(NC(=O)c2ccc(Cl)nc2)s1 | 0.78% | 11.4% (active)
16 | COc1ccc(Nc2nc(-c3ccccc3)cs2)cc1 | 1.88% | 18.8% (active)
17 | O=C(O)CN1c2cccc3cccc(c23)S1(=O)=O | -0.29% | 1.3%
18 | CCS(=O)(=O)c1cc([N+](=O)[O-])c(Sc2ccccc2N)s1 | 0.38% | 7.39% (active)
19 | C/C(=N/NC(=O)c1ccc(Br)o1)c1ccc(C)o1 | -0.01% | 4.27%

Row | Compound | activation [1] | activation [2]
20 | Cc1ccc(-c2nc3ccccc3[nH]2)cc1N | 2.07% | 10.4% (active)
21 | N#Cc1c(NC(=O)C2CCCO2)sc2c1CCCCC2 (stereo unspecified) | 1.18% | 6.65% (active)
22 | CCCCN(C)C(=O)c1ccc2c(c1)N(CC)C(=O)c1ccccc1S2(=O)=O | -0.28% | 0.81%
23 | CCCc1cc(C(=O)Nc2ccc(Cl)cn2)cs1 | 1.33% | 4.99%
24 | COc1ccc(C2COC(=O)C2=N)c(NC(=O)c2ccccc2)c1 (stereo unspecified) | -0.25% | 4.45%
25 | Clc1ccc(-c2cc(-c3ccccn3)on2)c(Cl)c1 | 1.95% | 12.6% (active)
26 | C/C(=N/NC(=S)Nc1ccccc1)c1ccc2c(c1)OCO2 | 0.01% | 0.89%
27 | NNC(=O)C1CCCn2c1nc1sc3c(c1c2=O)CCCC3 (stereo unspecified) | -0.2% | 4.24%
28 | COc1ccc(-c2c3c(=O)n(C)c(=O)n(C)c3cn2-c2cccc(OC)c2)cc1 | -0.23% | 3.87%
29 | COc1ccc(C2=NOC(COC(=O)c3ccc4ccccc4n3)C2)cc1 (stereo unspecified) | 0.05% | 4.94%
30 | Cc1cccc(Nc2nc(-c3ccccc3)cs2)n1 | 1.85% | 16% (active)
31 | Cc1cc(O)c(C(=O)/C=C/c2c(F)c(F)c(F)c(F)c2F)c(=O)o1 | -0.23% | -1.06%
32 | Cc1cc(C)nc(Nc2n[nH]c(-c3ccccc3N)n2)n1 | 2.12% | 8.91% (active)
33 | O=C(O)c1[nH]c2ccccc2c1C(c1cccc(O)c1)c1c(C(=O)O)[nH]c2ccccc12 | -0.02% | 4.41%
34 | Cc1ccnc(NC(=O)c2ccoc2C)c1 | 0.3% | 3.77%
35 | CC(=O)N1C(=O)/C(=C2\SC(=S)N(NC(=O)c3ccc(O)cc3)C2=O)c2ccccc21 | -0.17% | 1.25%
36 | COC(=O)C1=NN(c2ccccc2)C2C(=O)N(c3ccccc3OC)C(=O)C12 (stereo unspecified) | -0.15% | -0.03%
37 | COc1ccc(-c2cn3ccc(C)cc3n2)cc1 | 1.71% | 9.09% (active)
38 | CNc1nc(Nc2ccc(C)c(Cl)c2)nc(N)c1[N+](=O)[O-] | 0.77% | 10.9% (active)
